Experimental findings from PMC12135072 (RSC Medicinal Chemistry, 2025) are described below.

Structures are written as SMILES.

One data set has as its system MCF7 breast cancer cells. As to the kind of experiment: Apoptosis, annexin V staining and flow cytometry. In kind it is cell-based. Put shortly: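 MCF7 cells were exposed to the test compounds for 24 or 48 h, with etoposide (10 μM) as the positive control and 0.1% DMSO as the untreated control. Cells were stained with annexin V and analysed by flow cytometry into live, early apoptotic and late apoptotic fractions.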
(In general: A flow cytometer gives signals particle by particle.)

The test system of data set [1] is chorioallantoic membrane (CAM) blood vessel formation. As to the kind of experiment: Ex ovo chorioallantoic membrane. In kind it is in vivo, chicken. As to conditions: concentration-dependent, over time.
Data set [2] deals with MCF7 (ATCC – HTB-22, breast carcinoma). As to the kind of experiment: MTT cell viability assay, MCF7. Type of data set: cell-based. To be noted: for IC50: Homo sapiens, MCF7, read-out: IC50 MCF7; for higher potency compared to previously reported fused pyran derivative III: MCF7 IC50 versus III. (Formazan colour is commonly taken as a measure of viable cells.)
Data set [3] has as its system HCT116 (ATCC – CCL-247, colon carcinoma). As to the kind of experiment: MTT cell viability assay, HCT116. In kind it is cell-based. To be noted: Homo sapiens, HCT-116, read-out: IC50 HCT116.
The test system of data set [4] is MRC5 (ATCC – CCL-171, human diploid fibroblast cell line). As to the kind of experiment: cells. As to conditions: MRC5, read-out: IC50 MRC5.
Another data set concerns MCF-7 cells. As to the kind of experiment: Colony formation assay. Type of data set: cell-based.
The subject of another data set is MCF7 cell line. As to the kind of experiment: γH2AX labelling for DNA double-strand breaks. In kind it is cell-based. To be noted: compounds at IC50, etoposide 10 μM. The gist of the method: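 To detect DNA double-strand breaks, MCF7 cells were exposed to the test compounds for 24 and 48 h, with etoposide as the positive control and 0.1% DMSO as the vehicle. γH2AX labelling was quantified by flow cytometry. n = 3; two-way ANOVA with Tukey's test.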

The subject of a further data set is MCF7 spheroids. As to the kind of experiment: Spheroid formation assay. In kind it is cell-based. To be noted: 72 hours of treatment. The gist of the method:
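Agar was liquefied in normal saline, sterilized and cast into 3D molds, which were rinsed with culture medium. MCF7 cells were seeded onto the molds and left 20 min to adhere, then medium with varied test-compound concentrations was added. Spheroid dimensions were tracked by live-cell imaging and compared with untreated controls.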

A further data set concerns MCF7 cells. As to the kind of experiment: Cell cycle analysis. Type of data set: cell-based. To be noted: for S phase population / cells in G1 phase / cells in G2 (G2/M) phase: MCF7, 24 hours; for S phase population: compounds at IC50; for cells in G1 phase / cells in G2 (G2/M) phase / G1 phase population / G2 (G2/M) phase population: compounds at IC50, ETP 10 μM; for G1 phase population / G2 (G2/M) phase population: MCF7, 48 hours. The gist of the method:
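MCF7 cells were treated with the test compounds for 24 and 48 h, with etoposide as the positive control and 0.1% DMSO as the vehicle. Cells were stained with propidium iodide and their G1, S and G2 distribution was read by flow cytometry. n = 3; two-way ANOVA with Tukey's test.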

The subject of data set [5] is MRC5 (ATCC – CCL-171, human diploid fibroblast cell line).
Data set [6] has as its system A549 (ATCC – CCL-185, lung carcinoma). As to the kind of experiment: MTT cell viability assay, A549. Type of data set: cell-based. To be noted: Homo sapiens, A549, read-out: IC50 A549.
The mark [7] stands for this setting: MCF7, 24 hours, compounds at IC50.
The mark [8] stands for this setting: MCF7, 24 hours, compounds at IC50, etoposide 10 μM.
Setting [9] is: MCF7, 48 hours, compounds at IC50, etoposide 10 μM.

What is called IC50 is the concentration that gives 50% inhibition. As to `Cc1nccn1-c1ccc(C2C(C#N)=C(N)OC3=C2C(=O)CC(C)(C)C3)cc1` (stereo not drawn) [Compound 8a, 2-Amino-7,7-dimethyl-4-(4-(2-methyl-1H-imidazol-1-yl)phenyl)-5-oxo-5,6,7,8-tetrahydro-4H-chromene-3-carbonitrile], in the data set on MCF7 breast cancer cells (setting [7]), the live cells is given as 86.4 ± 0.15%. For the same compound, the early apoptotic cells in the data set with MCF7 breast cancer cells (setting [8]) turned out to be 4.27 ± 0.20%; in the data set on MCF7 breast cancer cells (setting [9]), 5.89 ± 0.20%. In addition, the late apoptotic cells in the data set with MCF7 breast cancer cells (setting [8]) is 7.6 ± 0.01%; in the data set on MCF7 breast cancer cells (setting [9]), 6.17 ± 0.13%. In addition, the “new blood vessel formation versus untreated controls” value in data set [1] is “significant reduction in new blood vessel formation”. For the same compound, the IC50 was 8.24 ± 0.19 µM in [2], 143 ± 6.35 µM in [3], above 200 µM in [4] and 111 ± 4.91 µM in [6]. Besides, the “higher potency compared to previously reported fused pyran derivative III” value in data set [2] was determined as 1.5 fold. Moreover, the “percentage of colony formation” value came out at 94.3 ± 4.04% in the data set with MCF-7 cells (MCF-7, compound at IC10); 74.3 ± 2.08% in the data set on MCF-7 cells (MCF-7, compound at IC50); 5.67 ± 4.04% in the data set on MCF-7 cells (MCF-7, compound at IC90). Further, the γH2AX levels worked out at 2.89 ± 0.99 with MCF7 cell line (MCF7, 24 hours) and 20.3 ± 2.74 in the data set on MCF7 cell line (MCF7, 48 hours). Besides, the “spheroid size versus untreated control” value in the data set with MCF7 spheroids is on record as “pronounced reduction in size”. Besides, the S phase population in the data set on MCF7 cells turned out to be 21.11 ± 3.39%. Further, the “cells in G1 phase” value in the data set with MCF7 cells was 37.08 ± 5.07%. Also, in the data set with MCF7 cells, the “cells in G2 (G2/M) phase” value turned out to be 30.63 ± 4.35%. Moreover, the G1 phase population in the data set with MCF7 cells was 47.08 ± 0.6%. Also, the “toxicity to MRC5 (MCR5) cells” value in data set [5] is recorded as “nontoxic”.
As to `Cc1cn(-c2ccc(C3C(C#N)=C(N)OC4=C3C(=O)CC(C)(C)C4)cc2)cn1` (stereo not drawn) [Compound 8b, 2-Amino-7,7-dimethyl-4-(4-(4-methyl-1H-imidazol-1-yl)phenyl)-5-oxo-5,6,7,8-tetrahydro-4H-chromene-3-carbonitrile], the live cells in the data set on MCF7 breast cancer cells (setting [7]) turned out to be 87.55 ± 0.08%; in the data set with MCF7 breast cancer cells (setting [9]), 84.45 ± 0.64%. The results for the early apoptotic cells in the data set on MCF7 breast cancer cells (setting [8]) and in the data set on MCF7 breast cancer cells (setting [9]) were 2.66 ± 0.12% and 5.27 ± 0.13%, respectively. In addition, the late apoptotic cells in the data set with MCF7 breast cancer cells (setting [8]) was 7.87 ± 0.02%; in the data set with MCF7 breast cancer cells (setting [9]) it was 9.46 ± 0.22%. Besides, the debris/dead cells in the data set on MCF7 breast cancer cells (MCF7, 48 hours, compound at IC50) stood at 0.82 ± 0.30%. Moreover, the “new blood vessel formation versus untreated controls” value in data set [1] is “significant reduction in new blood vessel formation”. Besides, the IC50 in data set [2] was 4.22 ± 0.81 µM; in data set [3], 129 ± 5.79 µM; in data set [4] it was above 200 µM; in data set [6] it was 110 ± 4.94 µM. Also, the “higher potency compared to previously reported fused pyran derivative III” value in data set [2] is given as 3 fold. Also, the “percentage of colony formation” value is reported as 97.7 ± 1.53% in the data set with MCF-7 cells (MCF-7, compound at IC10); 76 ± 2.65% in the data set with MCF-7 cells (MCF-7, compound at IC50); 15 ± 5% in the data set on MCF-7 cells (MCF-7, compound at IC90). For the same compound, the γH2AX levels in the data set with MCF7 cell line (MCF7, 24 hours) was determined as 4.71 ± 0.75; with MCF7 cell line (MCF7, 48 hours), 21.62 ± 3.38. The “spheroid size versus untreated control” value in the data set on MCF7 spheroids was “marked reduction in size”. The S phase population in the data set on MCF7 cells is 15.11 ± 2.59%. Also, the “cells in G1 phase” value with MCF7 cells is 41.59 ± 7.44%. In addition, the “cells in G2 (G2/M) phase” value in the data set with MCF7 cells is 30.79 ± 5.11%. The compound also showed a G1 phase population in the data set with MCF7 cells of 45.22 ± 0.82%. For the same compound, in the data set with MCF7 cells, the “G2 (G2/M) phase population” value stood at 28.83 ± 0.52%. For the same compound, in data set [5], the “toxicity to MRC5 (MCR5) cells” value is “nontoxic”.
With `Cc1cc2c(c(=O)o1)C(c1ccc(OCc3cn(-c4ccc(Br)cc4)nn3)cc1)C(C#N)=C(N)O2` (stereo not drawn) [Compound 17c, 2-Amino-4-(4-((1-(4-bromophenyl)-1H-1,2,3-triazol-4-yl)methoxy)phenyl)-7-methyl-5-oxo-4H,5H-pyrano[4,3-b]pyran-3-carbonitrile], the IC50 in data set [2], in data set [3], in data set [4] and in data set [6] was above 200 µM throughout.
`Cc1ccc(-n2cc(COc3ccc(C4C(C#N)=C(N)Oc5cc(C)oc(=O)c54)cc3)nn2)cc1` (stereo not drawn) [Compound 17d, 2-Amino-7-methyl-5-oxo-4-(4-((1-(p-tolyl)-1H-1,2,3-triazol-4-yl)methoxy)phenyl)-4H,5H-pyrano[4,3-b]pyran-3-carbonitrile]: the IC50 in [2], in data set [3], in data set [4] and in [6] was above 200 µM each time.
With `COc1ccc(-n2cc(COc3ccc(C4C(C#N)=C(N)Oc5cc(C)oc(=O)c54)cc3)nn2)cc1` (stereo not drawn) [Compound 17e, 2-Amino-4-(4-((1-(4-methoxyphenyl)-1H-1,2,3-triazol-4-yl)methoxy)phenyl)-7-methyl-5-oxo-4H,5H-pyrano[4,3-b]pyran-3-carbonitrile], the IC50 was 52.2 ± 1.34 µM in data set [2], above 200 µM in data set [3], above 200 µM in [4] and above 200 µM in data set [6].
For the compound `Cc1cc2c(c(=O)o1)C(c1ccc(-n3ccnn3)cc1)C(C#N)=C(N)O2` (stereo not drawn) [Compound 17f, 4-(4-(1H-1,2,3-Triazol-1-yl)phenyl)-2-amino-7-methyl-5-oxo-4H,5H-pyrano[4,3-b]pyran-3-carbonitrile], the IC50 in data set [2] is 30.3 ± 1.73 µM; in data set [3], above 200 µM; in data set [4], above 200 µM; in data set [6], above 200 µM.
For `Cc1cc2c(c(=O)o1)C(c1ccc(-n3cnnn3)cc1)C(C#N)=C(N)O2` (stereo not drawn) [Compound 17g, 4-(4-(1H-Tetrazol-1-yl)phenyl)-2-amino-7-methyl-5-oxo-4H,5H-pyrano[4,3-b]pyran-3-carbonitrile], the IC50 in [2] was 39.2 ± 2.71 µM; in data set [3], above 200 µM; in data set [4] it was above 200 µM; in data set [6], 164 ± 3.26 µM.
Consider `COc1cc([C@@H]2c3cc4c(cc3[C@@H](O[C@@H]3O[C@@H]5CO[C@@H](C)O[C@H]5[C@H](O)[C@H]3O)[C@H]3COC(=O)[C@H]23)OCO4)cc(OC)c1O` [Etoposide, reference compound], for which, in the data set with MCF7 breast cancer cells (setting [8]), the early apoptotic cells worked out at 6.42 ± 0.27% and the late apoptotic cells is 12.25 ± 0.08%. In the data set with MCF7 breast cancer cells (setting [9]), this compound came in with an early apoptotic cells of 3.28 ± 0.16%, a late apoptotic cells of 11.8 ± 0.29% and a live cells of 83.15 ± 0.50%. Besides, in the data set with MCF7 cell line (MCF7, 24 hours), the γH2AX levels is listed as 8.8 ± 0.62. Also, in the data set with MCF7 cell line (MCF7, 48 hours), the γH2AX levels was found to be 39.44 ± 1.69. In the data set with MCF7 cells, the “cells in G1 phase” value was 26.61 ± 0.54%, the “cells in G2 (G2/M) phase” value came out at 49.03 ± 0.99%, the G1 phase population turned out to be 18.3 ± 1.67% and the “G2 (G2/M) phase population” value was 59.36 ± 4.79%.
